Shown are actives, neighbours in structure and some others; about 4.5% of the full set was active somewhere.
OX1R antag-1 – antagonists of human orexin 1 receptor (OX1R). hit rate 1.8% among 330,000. OX1R-expressing cells, FRET antagonist read-out. AID 485270, 2010. inhibition, % at 6.6 µM; in the data active means inhibition mostly above about 38%, no sharp cut-off; inactive means mostly below about 40%;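 further: 0% = agonist challenge alone and 100% = reference antagonist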
GPR7 antag – GPR7 receptor antagonists, primary screen, cell-based, fluorescence, single concentration; AID 1861, 2009; inhibition, % at 4.4 µM; hit rate 1.1% among 290,000; GPR7-expressing cells, fluorescence antagonist assay; in the data active means inhibition above about 16%, passing the limit was not always enough;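 further: cells stimulated with the agonist NPW; 0% = agonist with vehicle and 100% = vehicle without agonist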
TAAR1 antagonist – human TAAR1 antagonists, primary screen, Fluo-8 calcium fluorescence, CHO RD-HGA16 cells. Trace amine-associated receptor 1 (Homo sapiens), Q96RJ0. antagonist. inhibition, % at 3 µM. hit rate 1.5% among 360,000;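 active means inhibition above a per-plate cutoff, the mean inhibition of test compounds on that plate plus 3 SD, cut at about 49% in these data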;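 further: 0% = DMSO plus EC80 beta-PEA response and 100% = DMSO alone without agonist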
Target sequence (Q96RJ0 whole entry, looked up): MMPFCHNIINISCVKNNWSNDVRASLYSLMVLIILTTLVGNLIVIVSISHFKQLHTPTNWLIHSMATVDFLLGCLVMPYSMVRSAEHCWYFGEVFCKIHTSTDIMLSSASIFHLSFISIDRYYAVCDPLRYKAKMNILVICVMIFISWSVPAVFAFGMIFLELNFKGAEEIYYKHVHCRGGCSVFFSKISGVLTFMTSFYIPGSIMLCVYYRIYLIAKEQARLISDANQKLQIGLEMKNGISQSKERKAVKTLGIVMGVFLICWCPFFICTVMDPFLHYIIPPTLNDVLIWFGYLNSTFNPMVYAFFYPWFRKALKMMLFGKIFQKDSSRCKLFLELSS
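Assay system: RD-HGA16 CHO cells with stable hTAAR1 and Gα16 / Reagent: EC80 β-phenethylamine stimulus / Doses: 3 µM, single point / Timing: dye loading 75 min at 37 °C, then 30 min room temperature / Measured by: Fluo-8 intracellular calcium dye fluorescence, real-time kinetic reads / Controls: vehicle wells and EC80 agonist wells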
OX1R antag-2 – OX1R (HCRTR1) antagonists, primary screen, fluorescence, CHO/OX1R cells, Fluo-8 calcium, orexin A; inhibition, % at 5 µM; AID 434989, 2010; Fluo-8 calcium fluorescence; hit rate 0.43% among 330,000; Orexin/Hypocretin receptor type 1 (Homo sapiens), O43613;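 active means inhibition above its plate's threshold, mean inhibition of all tested compounds on the plate plus 3 SD, cut at about 37% in these data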;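 further: 0% = orexin A challenge wells and 100% = SB-334867-A antagonist wells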
TAAR1 ag – human TAAR1 agonists, primary screen, Fluo-8 calcium fluorescence, CHO RD-HGA16 cells. Trace amine-associated receptor 1 (Homo sapiens), Q96RJ0. vehicle wells 0%, saturating PEA agonist 100%. activation, % at 3 µM. hit rate 0.99% among 360,000;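 active means activation above the mean activation of all test compounds in the run plus 3 SD, cut at about 38% in these data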
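System: CHO-derived RD-HGA16 cells with stable Gα16 and human TAAR1 / Times: 17-24 h plating, Fluo-8 75 min 37 °C, 30 min RT / Technique: calcium-sensitive Fluo-8 signal, excitation 470-495, emission 515-575 nm / Measure: % activation relative to PEA EC100 response / Benchmarks: DMSO and PEA EC100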
CHO parental Ca – ATP-evoked calcium signal inhibitors, parental CHO, primary screen, counter-screen for OX1R antagonist project, cell-based, fluorescence, Fluo-8 calcium dye; hit rate 0.63% among 330,000; inhibition, % at 5.6 µM; parental CHO-K1, ATP-induced calcium, Fluo-8 fluorescence;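 active means inhibition above that plate's mean sample inhibition plus 3 SD, cut at about 26% in these data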;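 further: 0% = ATP-challenged DMSO wells and 100% = DMSO wells without ATP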
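test system = CHO parental line | reagent = ATP stimulus | measured by = intracellular calcium via Fluo-8 no-wash fluorescent dye | control set = ATP and no-ATP DMSO wells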
GPR7 antag conf – GPR7 receptor antagonists, confirmation, cell-based, fluorescence, single concentration; shares compounds with GPR7 antag; GPR7-expressing cells, calcium fluorescence antagonist mode; AID 1952, 2009; hit rate 52% among 2,400; inhibition, % at 4.4 µM; in the data active means inhibition above about 24%;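 further: stimulated with the GPR7 agonist NPW; 0% = agonist plus vehicle and 100% = vehicle alone without agonist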
MCHR1 antag – MCHR1 antagonists in cells, counter-screen for GPR7 antagonist project, cell-based, fluorescence, human; shares compounds with GPR7 antag; MCHR1-expressing cells, fluorescence antagonist assay; inhibition, % at 4.4 µM; hit rate 62% among 2,400; in the data active means inhibition above about 22%;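 further: 0% = vehicle with agonist and 100% = vehicle without agonist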
Numbers without * were called inactive.

For O=[N+]([O-])c1c(Nc2ccc(O)cc2)cc(Cl)c2nonc12 the results were OX1R antag-1 99*, GPR7 antag 83*, TAAR1 antagonist 63*, OX1R antag-2 76*, TAAR1 ag -4, CHO parental Ca 61*, GPR7 antag conf 94* and MCHR1 antag 102*.
`Cc1cccc(N(C)C(=O)COc2cc(=O)n(C)c3ccccc23)c1` gave OX1R antag-1 11, GPR7 antag 64*, TAAR1 antagonist -34, OX1R antag-2 -23, TAAR1 ag 2, CHO parental Ca -12, GPR7 antag conf -2 and MCHR1 antag 6.
For S=C(NCc1ccccc1)N1CCn2cccc2C1c1cccnc1 (configuration not stated) the results were GPR7 antag -12, TAAR1 antagonist 2 and TAAR1 ag 8.
For COc1ccccc1C(CNC(=O)C(CCSC)NC(=O)c1ccccc1Cl)N1CCCC1 (configuration not stated) the results were TAAR1 antagonist -12 and TAAR1 ag 1.
`O=C(CNS(=O)(=O)c1ccc([N+](=O)[O-])cc1)N/N=C/c1ccc(O)cc1O` gave OX1R antag-1 16, GPR7 antag 41*, TAAR1 antagonist 16, OX1R antag-2 15, TAAR1 ag 21, CHO parental Ca 12, GPR7 antag conf 64* and MCHR1 antag 44*.
Screening Cc1cc(C(=O)N2CCC(Cc3ccccc3)CC2)ccc1[N+](=O)[O-] returned OX1R antag-1 40, TAAR1 antagonist 5, OX1R antag-2 -21, TAAR1 ag 2, CHO parental Ca -12 and MCHR1 antag 21.
Screening CCCc1ccc(S(=O)(=O)N2CCN(C(=O)CN3C(=O)NC(C)(C4CC4)C3=O)CC2)cc1 (configuration not stated) returned TAAR1 antagonist -7 and TAAR1 ag -1.
`O=C(COc1ccc2ccc(=O)oc2c1)NCCN1CCOCC1` gave TAAR1 antagonist -24 and TAAR1 ag 2.
For CC(=O)c1ccc(NC(=O)CNC2CCCCC2)cc1 the results were OX1R antag-1 -3, GPR7 antag 36*, TAAR1 antagonist 5, OX1R antag-2 -24, TAAR1 ag 12, CHO parental Ca -9, GPR7 antag conf -2 and MCHR1 antag -6.
For CC1CCCC(NC(=O)C2c3ccccc3C(=O)N2Cc2cccs2)C1C (configuration not stated) the results were OX1R antag-1 16, GPR7 antag 40*, TAAR1 antagonist 1, OX1R antag-2 -27, TAAR1 ag -2, CHO parental Ca -22, GPR7 antag conf 28* and MCHR1 antag 24*.
Screening CCOc1ccccc1N=c1oc2cc(O)ccc2cc1C(=O)NCC1CCCO1 (configuration not stated) returned OX1R antag-1 5, GPR7 antag 29*, TAAR1 antagonist 29, OX1R antag-2 -3, TAAR1 ag 7, CHO parental Ca -12, GPR7 antag conf 19 and MCHR1 antag 20.
Screening CCN(C(=O)CCc1cn(CC)c2ccccc12)c1ccc(Oc2cccnc2)cc1 returned TAAR1 antagonist 5 and TAAR1 ag 0.

Assay outcomes as filed in PubChem BioAssay.
